Data reported in ChEMBL document CHEMBL1146278, “Design and synthesis of substrate-mimic inhibitors of mycothiol-S-conjugate amidase from Mycobacterium tuberculosis” (Bioorg Med Chem Lett, 2007).

Molecular target: T1, Mycothiol S-conjugate amidase (Mycobacterium tuberculosis) (UniProt P9WJN1)
T1 sequence (whole entry): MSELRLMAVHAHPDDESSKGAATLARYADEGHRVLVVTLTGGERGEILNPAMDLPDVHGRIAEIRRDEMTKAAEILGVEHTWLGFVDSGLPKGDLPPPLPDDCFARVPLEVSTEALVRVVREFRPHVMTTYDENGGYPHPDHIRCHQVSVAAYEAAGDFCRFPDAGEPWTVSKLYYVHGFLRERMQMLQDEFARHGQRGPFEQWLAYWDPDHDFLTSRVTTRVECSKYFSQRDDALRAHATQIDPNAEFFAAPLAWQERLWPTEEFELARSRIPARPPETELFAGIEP
Test: Inhibition of Mycobacterium tuberculosis MCA at 50 uM
Summary of the method: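 Recombinant MCA was assayed by fluorescence-detected HPLC, with mycothiol bimane (MSmB) or its cyclohexyl thioglycoside analog as substrate. Inhibitors were screened at 100 and 50 μM, and the reported values are at a final 50 μM. Each value is the mean of two experiments. Below 10% inhibition was scored as no inhibition.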

Structure (SMILES)	inhibition [%]
O=C(N[C@H]1[C@@H](O[C@@H]2C[C@](O)(CO)C[C@@H](O)[C@H]2O)O[C@H](CO)[C@@H](O)[C@@H]1O)c1ccco1	15
O=C(N[C@H]1[C@@H](O[C@@H]2C[C@](O)(CO)C[C@@H](O)[C@H]2O)O[C@H](CO)[C@@H](O)[C@@H]1O)c1cccs1	13
O=C(N[C@H]1[C@@H](O[C@@H]2C[C@](O)(CO)C[C@@H](O)[C@H]2O)O[C@H](CO)[C@@H](O)[C@@H]1O)c1ccncc1	46
O=C(N[C@H]1[C@@H](O[C@@H]2C[C@](O)(CO)C[C@@H](O)[C@H]2O)O[C@H](CO)[C@@H](O)[C@@H]1O)c1ccc2ccsc2c1	< 10
O=C(N[C@H]1[C@@H](O[C@@H]2C[C@](O)(CO)C[C@@H](O)[C@H]2O)O[C@H](CO)[C@@H](O)[C@@H]1O)c1ccc(C(F)(F)F)cc1	16
O=C(N[C@H]1[C@@H](O[C@@H]2C[C@](O)(CO)C[C@@H](O)[C@H]2O)O[C@H](CO)[C@@H](O)[C@@H]1O)C1CC1	13
Cc1onc(-c2c(F)cccc2Cl)c1C(=O)N[C@H]1[C@@H](O[C@@H]2C[C@](O)(CO)C[C@@H](O)[C@H]2O)O[C@H](CO)[C@@H](O)[C@@H]1O	< 10
CC(C)S(=O)(=O)c1csc(C(=O)N[C@H]2[C@@H](O[C@@H]3C[C@](O)(CO)C[C@@H](O)[C@H]3O)O[C@H](CO)[C@@H](O)[C@@H]2O)c1Cl	11
CCCSc1cc(C(=O)N[C@H]2[C@@H](O[C@@H]3C[C@](O)(CO)C[C@@H](O)[C@H]3O)O[C@H](CO)[C@@H](O)[C@@H]2O)ccn1	15
O=C(N[C@H]1[C@@H](O[C@@H]2C[C@](O)(CO)C[C@@H](O)[C@H]2O)O[C@H](CO)[C@@H](O)[C@@H]1O)c1cccnc1Sc1ccc(Cl)cc1	10
O=C(N[C@H]1[C@@H](O[C@@H]2C[C@](O)(CO)C[C@@H](O)[C@H]2O)O[C@H](CO)[C@@H](O)[C@@H]1O)c1ccc([N+](=O)[O-])cc1	15
CCCc1c(C(=O)N[C@H]2[C@@H](O[C@@H]3C[C@](O)(CO)C[C@@H](O)[C@H]3O)O[C@H](CO)[C@@H](O)[C@@H]2O)cnn1-c1cc(Cl)cc(Cl)c1	26
CN(C)c1ccc(C(=O)N[C@H]2[C@@H](O[C@@H]3C[C@](O)(CO)C[C@@H](O)[C@H]3O)O[C@H](CO)[C@@H](O)[C@@H]2O)cc1	44
O=C(N[C@H]1[C@@H](O[C@@H]2C[C@](O)(CO)C[C@@H](O)[C@H]2O)O[C@H](CO)[C@@H](O)[C@@H]1O)c1ccc2ccccc2c1	13
